Results: ChEMBL document CHEMBL1135526, “Discovery of 2-phenylamino-imidazo[4,5-h]isoquinolin-9-ones: a new class of inhibitors of lck kinase” (J Med Chem, 2002)
Activity calls are given as the source filed them. The rule behind the calls is not given here.

How the values were obtained:
Jurkat = assay: Inhibition of calcium release in Jurkat cells; format: functional, cell-based; conditions: Homo sapiens
Procedure, shortened: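 Jurkat cells were washed, loaded with Fluo-3 (2 μM final), then held in HBSS with Ca/Mg, HEPES, probenecid and 1% FBS at pH 7.4, giving 3 × 10⁵ cells/mL final. Compound was added for 15 min at room temperature. Anti-CD3 (clone X35, 0.25 μg/mL final) was then added and fluorescence followed for 13 min. EC50 is the mean of ≥2 experiments in duplicate ± SD.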

[1] = biological target: Tyrosine-protein kinase Lck (Homo sapiens, UniProt P06239); assay: Inhibitory activity against recombinant human p56 Lck tyrosine kinase
Chain of Tyrosine-protein kinase Lck (P06239 whole entry): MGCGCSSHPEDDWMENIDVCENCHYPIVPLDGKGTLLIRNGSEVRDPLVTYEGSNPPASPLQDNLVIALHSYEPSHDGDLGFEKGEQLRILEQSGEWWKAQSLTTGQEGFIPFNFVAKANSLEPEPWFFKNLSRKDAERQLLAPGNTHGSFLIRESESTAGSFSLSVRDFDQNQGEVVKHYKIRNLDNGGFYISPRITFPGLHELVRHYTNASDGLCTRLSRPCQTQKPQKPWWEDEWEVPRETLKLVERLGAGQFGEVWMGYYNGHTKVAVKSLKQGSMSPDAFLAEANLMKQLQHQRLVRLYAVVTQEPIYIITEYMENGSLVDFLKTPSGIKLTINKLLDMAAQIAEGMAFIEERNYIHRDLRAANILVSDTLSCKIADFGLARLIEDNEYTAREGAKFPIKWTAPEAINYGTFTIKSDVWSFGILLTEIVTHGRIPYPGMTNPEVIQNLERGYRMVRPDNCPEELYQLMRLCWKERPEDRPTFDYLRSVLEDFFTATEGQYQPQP

[2] = biological target: cAMP-dependent protein kinase (PKA) (Homo sapiens) (UniProt P22694+P17612+P22612); assay: Inhibition of Protein kinase A (PKA) - No inhibition at 500 uM; format: protein assay
[3] = Inhibition of Extracellular signal-regulated kinase (Erk) - No inhibition at 100 ug/mL
[4] = biological target: MAP kinase p38 (Homo sapiens) (UniProt O15264+Q15759+Q16539+P53778); assay: Inhibition of Mitogen-activated protein kinase p38 - No inhibition at 10 ug/mL; format: protein assay
[5] = biological target: Tyrosine-protein kinase SYK (Homo sapiens, UniProt P43405); assay: Inhibition of Syk tyrosine kinase
Procedure, shortened: (§1)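 Enzyme amount for each kinase chosen to give a linear response over the whole reaction period. Inhibition was read as IC50 or as the highest concentration tested.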

[6] = biological target: Proto-oncogene tyrosine-protein kinase Src (Homo sapiens, UniProt P12931); assay: Inhibition of c-SRC with 1 uM ATP; procedure, shortened: as §1
Chain of Proto-oncogene tyrosine-protein kinase Src (P12931 2-536 limits assumed): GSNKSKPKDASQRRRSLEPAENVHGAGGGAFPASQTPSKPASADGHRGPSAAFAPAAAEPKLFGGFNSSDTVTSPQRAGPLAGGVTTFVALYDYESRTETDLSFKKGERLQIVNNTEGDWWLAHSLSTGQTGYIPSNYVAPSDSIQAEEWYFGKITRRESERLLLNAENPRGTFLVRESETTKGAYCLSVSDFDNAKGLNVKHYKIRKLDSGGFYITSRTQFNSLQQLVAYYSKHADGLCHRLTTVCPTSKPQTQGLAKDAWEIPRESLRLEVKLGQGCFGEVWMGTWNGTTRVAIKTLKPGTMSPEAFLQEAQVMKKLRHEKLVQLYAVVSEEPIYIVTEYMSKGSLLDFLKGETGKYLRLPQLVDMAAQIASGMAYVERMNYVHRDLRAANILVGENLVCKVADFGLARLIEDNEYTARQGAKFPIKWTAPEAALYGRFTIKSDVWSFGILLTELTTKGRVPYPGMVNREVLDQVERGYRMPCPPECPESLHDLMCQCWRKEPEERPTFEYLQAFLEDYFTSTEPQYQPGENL

[7] = biological target: T1, Tyrosine-protein kinase ZAP-70 (Homo sapiens, UniProt P43403); assay: Inhibition of Zeta-chain (TCR) associated protein kinase 70 kDa (ZAP70) with 1 uM ATP
T1 sequence (P43403 whole entry): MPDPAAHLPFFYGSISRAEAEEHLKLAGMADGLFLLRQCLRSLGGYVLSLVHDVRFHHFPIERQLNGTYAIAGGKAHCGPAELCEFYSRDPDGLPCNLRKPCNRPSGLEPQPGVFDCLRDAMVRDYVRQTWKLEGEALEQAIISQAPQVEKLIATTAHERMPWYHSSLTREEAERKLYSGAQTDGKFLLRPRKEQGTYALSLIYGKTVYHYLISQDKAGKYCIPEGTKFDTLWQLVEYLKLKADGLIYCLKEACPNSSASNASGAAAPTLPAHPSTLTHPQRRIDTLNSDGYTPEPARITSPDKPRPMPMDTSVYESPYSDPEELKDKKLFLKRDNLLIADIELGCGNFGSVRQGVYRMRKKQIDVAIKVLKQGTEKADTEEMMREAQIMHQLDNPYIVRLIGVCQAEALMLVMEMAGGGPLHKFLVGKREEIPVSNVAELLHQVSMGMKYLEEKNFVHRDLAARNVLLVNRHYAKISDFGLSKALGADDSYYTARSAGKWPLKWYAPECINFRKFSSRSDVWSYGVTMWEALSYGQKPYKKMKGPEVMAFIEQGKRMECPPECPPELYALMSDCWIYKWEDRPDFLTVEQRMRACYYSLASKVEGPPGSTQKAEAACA
Procedure, shortened: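 Radiometric kinase assay with enzyme amount set to give a linear response over the reaction period. ATP at 1 μM final with γ³³P-ATP at 20 Ci/mmol. Compounds from 5 mg/mL DMSO stock, final 200 to 1 μg/mL for IC50. Reactions started with enzyme, run 60 min at 30 °C, stopped with TCA/pyrophosphate, filter-harvested, and counted by scintillation.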

[8] = biological target: Epidermal growth factor receptor (Homo sapiens, UniProt P00533); assay: Inhibition of Epidermal growth factor receptor
Chain of Epidermal growth factor receptor (P00533 whole entry): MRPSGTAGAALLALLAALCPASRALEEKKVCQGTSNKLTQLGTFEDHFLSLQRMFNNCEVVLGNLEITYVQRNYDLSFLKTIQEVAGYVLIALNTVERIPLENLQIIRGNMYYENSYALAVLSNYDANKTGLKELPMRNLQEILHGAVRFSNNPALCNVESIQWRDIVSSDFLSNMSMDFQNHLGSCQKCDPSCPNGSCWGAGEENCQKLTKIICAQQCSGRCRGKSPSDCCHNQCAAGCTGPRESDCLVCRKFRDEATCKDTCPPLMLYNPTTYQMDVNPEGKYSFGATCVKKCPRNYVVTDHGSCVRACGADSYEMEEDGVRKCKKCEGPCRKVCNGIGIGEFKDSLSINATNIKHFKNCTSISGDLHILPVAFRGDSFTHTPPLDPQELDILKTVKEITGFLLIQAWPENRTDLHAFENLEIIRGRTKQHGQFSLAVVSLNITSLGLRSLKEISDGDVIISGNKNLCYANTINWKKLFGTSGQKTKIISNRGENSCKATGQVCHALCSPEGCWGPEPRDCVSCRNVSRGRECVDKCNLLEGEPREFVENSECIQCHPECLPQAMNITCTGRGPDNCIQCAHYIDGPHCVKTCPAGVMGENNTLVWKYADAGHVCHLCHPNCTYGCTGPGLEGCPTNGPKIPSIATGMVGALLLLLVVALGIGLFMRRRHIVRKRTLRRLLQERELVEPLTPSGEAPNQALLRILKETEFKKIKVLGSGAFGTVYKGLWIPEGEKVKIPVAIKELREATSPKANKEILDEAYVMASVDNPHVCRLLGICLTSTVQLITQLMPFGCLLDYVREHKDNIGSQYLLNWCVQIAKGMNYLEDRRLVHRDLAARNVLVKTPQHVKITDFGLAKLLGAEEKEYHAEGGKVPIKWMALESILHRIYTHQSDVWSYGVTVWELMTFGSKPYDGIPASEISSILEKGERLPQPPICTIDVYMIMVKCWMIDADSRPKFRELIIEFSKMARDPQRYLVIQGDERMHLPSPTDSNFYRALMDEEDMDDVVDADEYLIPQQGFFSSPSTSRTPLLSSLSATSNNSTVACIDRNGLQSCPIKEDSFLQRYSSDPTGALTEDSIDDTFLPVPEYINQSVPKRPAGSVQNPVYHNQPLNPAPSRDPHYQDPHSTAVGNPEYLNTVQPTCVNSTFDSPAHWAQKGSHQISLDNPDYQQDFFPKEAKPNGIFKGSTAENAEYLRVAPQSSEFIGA

Q: For `Cc1cccc(Cl)c1Nc1nc2c3c(ccc2[nH]1)C(C)(C)C(=O)NC3=O`, which EC50 (Jurkat) is on record?
A: 2900 nM

Q: And the IC50 [1]?
A: 770 nM

Q: For `CN1C(=O)c2c(ccc3nc(Nc4c(Cl)cccc4Cl)[nH]c23)C(C)(C)C1=O`, which IC50 [1] is on record?
A: 9600 nM

Q: For `CC(C)CC1(C)C(=O)NC(=O)c2c1ccc1nc(Nc3c(Cl)cccc3Cl)[nH]c21` (stereo not drawn), which IC50 [1] is on record?
A: 5100 nM

Q: With `CC1(C)CNCc2c1ccc1[nH]c(Nc3c(Cl)cccc3Cl)nc21` as the molecule, how does the IC50 [1] read?
A: > 40000 nM

Q: With `Cc1nc(O)c2c(ccc3[nH]c(Nc4c(Cl)cc(Cl)cc4Cl)nc32)c1C` as the molecule, how does the EC50 (Jurkat) read?
A: 420 nM

Q: And the IC50 [1]?
A: 18 nM

Q: Which results are given for `Cc1nc(O)c2c(ccc3[nH]c(Nc4c(Cl)cccc4Cl)nc32)c1C`?
A: NI [2]: inactive; EC50 (Jurkat): 190 nM; NI [3]: inactive; NI [4]: inactive

Q: For `CC1(C)C(=O)NC(=O)c2c1ccc1[nH]c(Cc3c(Cl)cccc3Cl)nc21`, which IC50 [1] is on record?
A: 9600 nM

Q: For `CC1(C)C(=O)NC(=O)c2c1ccc1nc(Nc3ccc(Cl)cc3Cl)[nH]c21`, which IC50 [1] is on record?
A: > 40000 nM

Q: With `CC1(C)C(=O)NC(=O)c2c1ccc1[nH]c(Nc3c(F)cccc3F)nc21` as the molecule, how does the IC50 [1] read?
A: 11000 nM

Q: With `CCc1cccc(CC)c1Nc1nc2ccc3c(c2[nH]1)C(=O)NC(=O)C3(C)C` as the molecule, how does the IC50 [1] read?
A: > 40000 nM

Q: With `Cc1[nH]c(=O)c2c(ccc3[nH]c(Nc4ccccc4Cl)nc32)c1C` as the molecule, how does the IC50 [1] read?
A: 150 nM

Q: Which results are given for `Cc1nc(O)c2c(ccc3[nH]c(Nc4c(Br)cc(Br)cc4Br)nc32)c1C`?
A: EC50 (Jurkat): 610 nM; IC50 [1]: 25 nM

Q: With `CC1(C)C(=O)NC(=O)c2c1ccc1nc(Nc3c(Br)cc(Br)cc3Br)[nH]c21` as the molecule, how does the EC50 (Jurkat) read?
A: 7300 nM

Q: And the IC50 [1]?
A: 600 nM

Q: Which IC50 [1] does the source give for `CN(c1nc2c3c(ccc2[nH]1)C(C)(C)C(=O)NC3=O)c1c(Cl)cccc1Cl` here?
A: 2500 nM

Q: For `Cn1c(Nc2c(Cl)cccc2Cl)nc2c3c(ccc21)C(C)(C)C(=O)NC3=O`, which IC50 [1] is on record?
A: 2500 nM

Q: For `CC1(C)C(=O)NC(=O)c2c1ccc1nc(Nc3ccccc3Cl)[nH]c21`, which IC50 [1] is on record?
A: > 40000 nM

Q: With `CC1(C)CNC(=O)c2c1ccc1nc(Nc3c(Cl)cccc3Cl)[nH]c21` as the molecule, how does the EC50 (Jurkat) read?
A: 5200 nM

Q: And the IC50 [1]?
A: 1100 nM

Q: With `CC1(C)C(=O)NC(=O)c2c1ccc1[nH]c(Nc3c(Cl)c(Cl)cc(Cl)c3Cl)nc21` as the molecule, how does the IC50 [1] read?
A: > 40000 nM

Q: With `Cc1[nH]c(=O)c2c(ccc3nc(Nc4c(Cl)cccc4Cl)[nH]c32)c1C` as the molecule, how does the IC50 [5] read?
A: > 100000 nM

Q: What about the IC50 [6] of the same molecule?
A: 12 nM

Q: What about the IC50 [1] of the same molecule?
A: 26 nM

Q: And the IC50 [7]?
A: 80000 nM

Q: And the IC50 [8]?
A: 100000 nM

Q: Which EC50 (Jurkat) does the source give for `Cc1cccc(Cl)c1Nc1nc2c(ccc3c(C)c(C)nc(O)c32)[nH]1` here?
A: 340 nM

Q: And the IC50 [1]?
A: 27 nM

Q: With `CCC1(CC)C(=O)NC(=O)c2c1ccc1[nH]c(Nc3c(Cl)cccc3Cl)nc21` as the molecule, how does the IC50 [1] read?
A: 5900 nM

Q: Which IC50 [1] does the source give for `CC1(C)C(=O)NC(=O)c2c1ccc1nc(Nc3ccc(Cl)cc3)[nH]c21` here?
A: > 40000 nM

Q: Which EC50 (Jurkat) does the source give for `CC1(C)C(=O)NC(=O)c2c1ccc1nc(Nc3c(Cl)cccc3Cl)[nH]c21` here?
A: 9700 nM

Q: And the IC50 [1]?
A: 460 nM

Q: Which EC50 (Jurkat) does the source give for `CC1(C)C(=O)NC(=O)c2c1ccc1[nH]c(Nc3c(Cl)cc(Cl)cc3Cl)nc21` here?
A: 4300 nM

Q: What about the IC50 [1] of the same molecule?
A: 730 nM

Q: What does the source list for `O=C1NCCc2ccc3[nH]c(Nc4c(Cl)cccc4Cl)nc3c21`?
A: EC50 (Jurkat): 1800 nM; IC50 [1]: 380 nM

Q: Which EC50 (Jurkat) does the source give for `Cc1cccc(C)c1Nc1nc2ccc3c(c2[nH]1)C(=O)NC(=O)C3(C)C` here?
A: 4600 nM

Q: And the IC50 [1]?
A: 460 nM
